Test results as given in ChEMBL document CHEMBL3997798, “Novel Selective Estrogen Receptor Downregulators (SERDs) Developed against Treatment-Resistant Breast Cancer” (J Med Chem, 2017).

How the values were obtained:
[1] = Oral bioavailability in rat; format: ADME, organism-based; conditions: in vivo
Plasma = assay: Drug uptake in mouse plasma at 100 mg/kg, po via gavage at 0.5 to 4 hrs post dose by LC-MS/MS analysis; format: ADME, organism-based; conditions: in vivo
Method in brief: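 Plasma concentrations in mice were measured at 0.5 and 4 h after a 100 mg/kg oral dose given as a 0.5% CMC suspension.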

Structure (SMILES)	bioavailability [1] [%]	Drug uptake (Plasma)
Oc1ccc2c(c1)CC[C@H](c1ccccc1)[C@@H]2c1ccc(OCCN2CCCC2)cc1 [LASOFOXIFENE]	> 60	
Cc1cc(F)cc(C)c1C(=O)c1sc2cc(O)ccc2c1Oc1ccc(/C=C/C(=O)O)cc1 [RINTODESTRANT]		Active
Cc1ccc(C(=O)c2sc3cc(O)ccc3c2Oc2ccc(/C=C/C(=O)O)cc2)c(C)c1		Active
Cc1cc(Cl)cc(C)c1C(=O)c1sc2cc(O)ccc2c1Oc1ccc(/C=C/C(=O)O)cc1		Active
